# According to ChEMBL document CHEMBL1137403, “Discovery of 2-[4-{{2-(2S,5R)-2-cyano-5-ethynyl-1-pyrrolidinyl]-2-oxoethyl]amino]- 4-methyl-1-piperidinyl]-4-pyridinecarboxylic acid (ABT-279): a very potent, selective, effective, and well-tolerated inhibitor of dipeptidyl peptidase-IV, useful for the treatment of diabetes” (J Med Chem, 2006):
# Active and inactive are the calls of the source. The calls are words filed in the database; no cut-off is given here.
# Assays:
# [1] = Half life in cynomolgus monkey at 2.5 mg/kg, po; assay type: ADME, organism-based, Macaca fascicularis; set-up: dose 2.5 mg/kg, route oral; details: in vivo
# [2] = Half life in Sprague-Dawley rat at 5 mg/kg, po; assay type: ADME, organism-based; set-up: dose 5 mg/kg, route oral; details: in vivo
# [3] = Volume of distribution in terminal phase in Beagle dog at 2.5 mg/kg, iv; assay type: ADME, organism-based, Canis lupus familiaris; set-up: dose 2.5 mg/kg, route intravenous; details: in vivo, read-out: Vbeta
# [4] = Half life in cynomolgus monkey at 2.5 mg/kg, iv; assay type: ADME, organism-based, Macaca fascicularis; set-up: dose 2.5 mg/kg, route intravenous; details: in vivo
# [5] = Tmax in Sprague-Dawley rat at 5 mg/kg, po; assay type: ADME, organism-based; set-up: dose 5 mg/kg, route oral; details: in vivo
# [6] = biological target: Voltage-gated inwardly rectifying potassium channel KCNH2 (Homo sapiens, UniProt Q12809); assay: Binding affinity to hERG
# [7] = biological target: Dipeptidyl peptidase 2 (Homo sapiens, UniProt Q9UHL4); assay: Inhibition of DPP7
# [8] = Volume of distribution in terminal phase in Sprague-Dawley rat at 5 mg/kg, iv; assay type: ADME, organism-based; set-up: dose 5 mg/kg, route intravenous; details: in vivo, read-out: Vbeta
# [9] = Cmax in cynomolgus monkey at 2.5 mg/kg, po; assay type: ADME, organism-based, Macaca fascicularis; set-up: dose 2.5 mg/kg, route oral; details: in vivo
# [10] = AUC (0-24h) in rat; assay type: ADME, organism-based; set-up: time < 24 hr; details: plasma
# [11] = organism: Rattus norvegicus; assay: Increase in insulin level in Zucker rat after 10 mins relative to control; assay type: functional
# Procedure, shortened: (§1)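 Female ZDF rats, 10 weeks old, fasted overnight, then dosed orally with vehicle or drug. Four hours after dosing (t = 0) they had free access for 4 h to a liquid mixed meal (Ensure). Plasma was sampled for drug level, active GLP-1, insulin, glucagon and glucose.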
# [12] = biological target: Cytochrome P450 2C9 (Homo sapiens, UniProt P11712); assay: Inhibition of CYP2C9; assay type: ADME
# [13] = AUC in Beagle dog at 2.5 mg/kg, po; assay type: ADME, organism-based, Canis lupus familiaris; set-up: dose 2.5 mg/kg, route oral; details: plasma
# [14] = biological target: Dipeptidyl peptidase 4 (Rattus norvegicus) (UniProt P14740); assay: Inhibition of Zucker rat plasma DPP4 after 4 hrs at 1 mg/kg; assay type: functional, organism-based; set-up: dose 1 mg/kg
# Procedure, shortened: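 Female Zucker diabetic fatty rats, 10 weeks old, fasted overnight, then given a single oral dose of 1 mg/kg or vehicle. Plasma DPP-IV activity inhibition and plasma drug level were measured 4 h post-dose, at the point when the rats were given free access to a liquid mixed meal (Ensure).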
# [15] = Plasma clearance in cynomolgus monkey at 2.5 mg/kg, iv; assay type: ADME, organism-based, Macaca fascicularis; set-up: dose 2.5 mg/kg, route intravenous
# [16] = organism: Rattus norvegicus; assay: GLP1 level in Zucker rat after 10 mins; assay type: functional; procedure, shortened: as §1
# [17] = Oral bioavailability in cynomolgus monkey at 2.5 mg/kg, po; assay type: ADME, organism-based, Macaca fascicularis; details: in vivo
# [18] = system: Rattus norvegicus; assay: Hemodynamic activity in rat upto 28 ug/ml, iv; assay type: functional, organism-based
# Procedure, shortened: (§2)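 Hemodynamic and electrocardiographic profile recorded in anesthetized rats or dogs given the drug intravenously, at plasma concentrations up to 28 µg/mL.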
# [19] = organism: Rattus norvegicus; assay: Reduction in postprandial glucose excursion in Zucker rat measured as AUC glucose (0-240 min) relative to control; assay type: functional; set-up: scale not given: the % may be the effect or the level left; procedure, shortened: as §1
# [20] = AUC (0-24h) in dog; assay type: ADME, organism-based, Canis lupus familiaris; set-up: time < 24 hr; details: plasma
# [21] = organism: Rattus norvegicus; assay: Insulin level in Zucker rat after 10 mins; assay type: functional; procedure, shortened: as §1
# [22] = biological target: T1, Prolyl endopeptidase (Homo sapiens, UniProt P48147); assay: Inhibition of POP
# T1 sequence (P48147 whole entry): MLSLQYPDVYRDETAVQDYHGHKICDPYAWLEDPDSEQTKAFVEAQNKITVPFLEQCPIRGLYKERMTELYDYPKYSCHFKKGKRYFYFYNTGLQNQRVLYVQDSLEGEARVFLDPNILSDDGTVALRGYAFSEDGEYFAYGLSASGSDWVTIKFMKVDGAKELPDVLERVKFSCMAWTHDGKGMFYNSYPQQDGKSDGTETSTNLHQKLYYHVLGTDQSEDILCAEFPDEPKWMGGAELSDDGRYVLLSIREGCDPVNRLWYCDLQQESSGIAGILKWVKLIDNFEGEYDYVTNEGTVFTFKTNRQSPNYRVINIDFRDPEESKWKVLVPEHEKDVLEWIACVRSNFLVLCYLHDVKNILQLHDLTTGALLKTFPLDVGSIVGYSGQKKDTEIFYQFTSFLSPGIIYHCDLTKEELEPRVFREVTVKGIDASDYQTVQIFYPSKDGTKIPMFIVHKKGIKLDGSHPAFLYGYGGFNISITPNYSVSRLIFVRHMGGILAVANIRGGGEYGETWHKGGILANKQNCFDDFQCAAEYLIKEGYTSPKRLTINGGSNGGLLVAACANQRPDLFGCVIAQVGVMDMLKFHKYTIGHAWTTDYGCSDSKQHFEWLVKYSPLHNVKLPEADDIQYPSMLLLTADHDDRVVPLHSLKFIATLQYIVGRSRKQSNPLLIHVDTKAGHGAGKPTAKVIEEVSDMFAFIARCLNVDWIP
# [23] = system: Canis familiaris; assay: Electrocardiographic activity in dog upto 28 ug/ml, iv; assay type: functional, organism-based; details: Canis lupus familiaris; procedure, shortened: as §2
# [24] = AUC in Beagle dog at 2.5 mg/kg, iv; assay type: ADME, organism-based, Canis lupus familiaris; set-up: dose 2.5 mg/kg, route intravenous; details: plasma
# Procedure, shortened: (§3)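 Single intravenous dose. Plasma drug exposure is reported as area under the curve in µg-hr/mL. It is listed in the same table as T1/2, Vss, Vβ and plasma clearance (CLp).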
# [25] = AUC in cynomolgus monkey at 2.5 mg/kg, iv; assay type: ADME, organism-based, Macaca fascicularis; set-up: dose 2.5 mg/kg, route intravenous; details: plasma; procedure, shortened: as §3
# [26] = biological target: Cytochrome P450 3A4 (Homo sapiens, UniProt P08684); assay: Inhibition of CYP3A4; assay type: ADME
# [27] = Oral bioavailability in Beagle dog at 2.5 mg/kg, po; assay type: ADME, organism-based, Canis lupus familiaris; details: in vivo
# Cytochrome P450 3A4, sequence (P08684 whole entry): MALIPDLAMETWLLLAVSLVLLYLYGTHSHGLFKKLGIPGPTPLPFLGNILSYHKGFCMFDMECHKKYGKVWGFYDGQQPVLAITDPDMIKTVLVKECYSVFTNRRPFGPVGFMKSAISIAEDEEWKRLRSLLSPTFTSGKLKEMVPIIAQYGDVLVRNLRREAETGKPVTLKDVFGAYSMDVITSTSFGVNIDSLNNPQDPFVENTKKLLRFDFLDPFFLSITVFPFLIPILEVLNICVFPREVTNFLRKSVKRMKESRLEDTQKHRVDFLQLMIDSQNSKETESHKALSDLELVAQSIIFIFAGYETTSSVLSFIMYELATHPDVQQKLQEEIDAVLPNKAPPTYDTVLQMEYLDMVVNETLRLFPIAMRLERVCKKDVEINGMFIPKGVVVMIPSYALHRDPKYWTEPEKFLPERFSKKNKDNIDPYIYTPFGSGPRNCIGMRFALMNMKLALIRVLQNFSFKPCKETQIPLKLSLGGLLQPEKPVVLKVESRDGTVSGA
# Dipeptidyl peptidase 4 (Rattus norvegicus), sequence (P14740 whole entry, looked up): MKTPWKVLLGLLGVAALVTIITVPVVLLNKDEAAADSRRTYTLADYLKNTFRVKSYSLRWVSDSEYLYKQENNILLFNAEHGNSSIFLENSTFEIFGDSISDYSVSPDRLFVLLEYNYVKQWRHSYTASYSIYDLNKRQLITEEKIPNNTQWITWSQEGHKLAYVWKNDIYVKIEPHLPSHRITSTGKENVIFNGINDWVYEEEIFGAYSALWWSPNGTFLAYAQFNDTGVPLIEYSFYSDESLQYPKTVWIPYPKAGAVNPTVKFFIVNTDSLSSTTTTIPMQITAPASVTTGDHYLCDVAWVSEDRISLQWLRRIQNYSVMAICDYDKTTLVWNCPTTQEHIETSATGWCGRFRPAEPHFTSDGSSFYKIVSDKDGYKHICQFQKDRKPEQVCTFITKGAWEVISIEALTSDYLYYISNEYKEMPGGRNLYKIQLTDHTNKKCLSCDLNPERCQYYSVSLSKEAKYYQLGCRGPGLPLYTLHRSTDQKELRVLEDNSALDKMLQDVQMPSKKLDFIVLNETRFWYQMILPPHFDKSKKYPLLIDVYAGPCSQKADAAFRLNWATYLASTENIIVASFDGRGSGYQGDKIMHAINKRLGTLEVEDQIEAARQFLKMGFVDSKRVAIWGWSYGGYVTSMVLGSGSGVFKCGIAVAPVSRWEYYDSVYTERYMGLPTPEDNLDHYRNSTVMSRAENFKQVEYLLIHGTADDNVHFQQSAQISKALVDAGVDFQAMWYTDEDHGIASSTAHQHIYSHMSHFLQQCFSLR
# Voltage-gated inwardly rectifying potassium channel KCNH2, sequence (Q12809 whole entry): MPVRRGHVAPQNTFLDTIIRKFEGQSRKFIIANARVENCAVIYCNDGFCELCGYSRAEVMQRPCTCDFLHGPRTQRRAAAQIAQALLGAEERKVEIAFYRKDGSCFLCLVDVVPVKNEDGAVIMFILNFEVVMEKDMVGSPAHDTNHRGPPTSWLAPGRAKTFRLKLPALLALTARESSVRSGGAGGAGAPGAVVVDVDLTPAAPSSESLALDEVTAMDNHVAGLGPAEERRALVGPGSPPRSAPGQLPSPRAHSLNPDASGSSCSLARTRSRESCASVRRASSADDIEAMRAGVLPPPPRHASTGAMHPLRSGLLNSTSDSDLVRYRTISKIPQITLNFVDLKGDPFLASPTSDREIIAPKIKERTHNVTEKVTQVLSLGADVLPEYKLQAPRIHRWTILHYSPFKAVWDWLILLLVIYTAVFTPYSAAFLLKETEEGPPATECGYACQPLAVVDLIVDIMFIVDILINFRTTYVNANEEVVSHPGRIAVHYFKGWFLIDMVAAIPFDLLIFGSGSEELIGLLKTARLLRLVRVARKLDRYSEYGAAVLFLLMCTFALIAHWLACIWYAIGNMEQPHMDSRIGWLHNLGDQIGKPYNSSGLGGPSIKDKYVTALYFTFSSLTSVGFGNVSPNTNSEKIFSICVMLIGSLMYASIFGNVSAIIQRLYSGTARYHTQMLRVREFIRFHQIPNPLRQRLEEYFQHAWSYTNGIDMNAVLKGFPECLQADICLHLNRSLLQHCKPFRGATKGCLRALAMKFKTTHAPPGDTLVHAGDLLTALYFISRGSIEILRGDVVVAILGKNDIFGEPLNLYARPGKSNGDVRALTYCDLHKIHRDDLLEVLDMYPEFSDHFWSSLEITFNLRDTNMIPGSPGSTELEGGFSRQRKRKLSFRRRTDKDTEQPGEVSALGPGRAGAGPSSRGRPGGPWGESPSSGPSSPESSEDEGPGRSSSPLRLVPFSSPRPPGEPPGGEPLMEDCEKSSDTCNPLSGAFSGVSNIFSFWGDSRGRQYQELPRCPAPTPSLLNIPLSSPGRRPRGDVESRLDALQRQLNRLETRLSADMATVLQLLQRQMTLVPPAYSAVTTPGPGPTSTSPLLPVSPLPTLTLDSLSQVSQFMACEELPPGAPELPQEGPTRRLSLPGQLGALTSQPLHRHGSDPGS
# Cytochrome P450 2C9, sequence (P11712 whole entry): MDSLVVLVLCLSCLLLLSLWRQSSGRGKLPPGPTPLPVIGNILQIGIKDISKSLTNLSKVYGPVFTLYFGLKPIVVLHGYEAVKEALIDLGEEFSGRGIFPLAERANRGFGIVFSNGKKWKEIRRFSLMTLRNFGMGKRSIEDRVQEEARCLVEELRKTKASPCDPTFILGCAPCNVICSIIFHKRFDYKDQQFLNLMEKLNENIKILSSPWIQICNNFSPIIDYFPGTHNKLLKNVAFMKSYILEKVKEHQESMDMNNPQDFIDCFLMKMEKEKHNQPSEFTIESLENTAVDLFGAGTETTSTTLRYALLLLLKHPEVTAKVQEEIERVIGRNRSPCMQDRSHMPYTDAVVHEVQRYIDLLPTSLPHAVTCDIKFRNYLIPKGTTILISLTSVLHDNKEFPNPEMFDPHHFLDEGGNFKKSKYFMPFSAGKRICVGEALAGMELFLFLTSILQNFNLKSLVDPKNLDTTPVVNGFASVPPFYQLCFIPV
smiles,measurement,setting,value
C#C[C@H]1CC[C@@H](C#N)N1C(=O)CNC1(C)CCN(c2cc(C(=O)O)ccn2)CC1,half-life,[1],2 h
same,half-life,[2],4.7 h
same,Vd,[3],8.5 L/kg
same,half-life,[4],1.7 h
same,Tmax,[5],4.7 h
same,Ki,[6],> 45.1 µM
same,Ki,[7],> 30 µM
same,Vd,[8],6.7 L/kg
same,Cmax,[9],140 ng/mL
same,AUC(0-t) at 24 h,[10],39000 ng·h/mL
same,Activity,[11],60%
same,IC50,[12],> 30 µM
same,AUC,[13],970 ng·h/mL
same,inhibition,[14],87%
same,clearance,[15],8.5 mL/min/kg
same,Activity,[16],29 pM
same,bioavailability,[17],11.2%
same,Activity,[18],Active
same,Activity,[19],50%
same,AUC(0-t) at 24 h,[20],36000 ng·h/mL
same,Activity,[21],39 ng/mL
same,Ki,[22],> 30 µM
same,Activity,[23],Active
same,AUC,[24],2800 ng·h/mL
same,AUC,[25],5200 ng·h/mL
same,IC50,[26],> 30 µM
same,bioavailability,[27],35.2%
